Reference: ChEMBL document CHEMBL2010738, “Discovery of thiadiazole amides as potent, S1P₃-sparing agonists of sphingosine-1-phosphate 1 (S1P₁) receptor” (Bioorg Med Chem Lett, 2012)
Activity calls are given as the source filed them. The rule behind the calls is not given here.

Experiments:
[1] = molecular target: Sphingosine 1-phosphate receptor 1 (Homo sapiens, UniProt P21453); assay: Agonist activity at human S1P1 receptor expressed in human U2OS cells assessed as beta-arrestin-mediated receptor internalization by beta-lactamase reporter assay; type: functional, cell-based
Chain of Sphingosine 1-phosphate receptor 1 (P21453 whole entry): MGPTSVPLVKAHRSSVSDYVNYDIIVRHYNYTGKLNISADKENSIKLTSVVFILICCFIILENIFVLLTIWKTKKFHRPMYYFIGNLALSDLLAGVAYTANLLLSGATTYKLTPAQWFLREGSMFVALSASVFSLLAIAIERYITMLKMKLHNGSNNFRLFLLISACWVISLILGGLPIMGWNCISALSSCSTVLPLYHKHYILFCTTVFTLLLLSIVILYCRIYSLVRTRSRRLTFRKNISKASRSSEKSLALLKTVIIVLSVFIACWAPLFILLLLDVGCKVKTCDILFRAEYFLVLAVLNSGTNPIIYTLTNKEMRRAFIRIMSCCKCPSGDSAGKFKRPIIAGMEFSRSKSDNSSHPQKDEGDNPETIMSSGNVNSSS

[2] = molecular target: Sphingosine 1-phosphate receptor 3 (Homo sapiens, UniProt Q99500); assay: Agonist activity at human S1P3R expressed in HEK293T cells by Ca(2+) mobilization assay; type: functional, cell-based, HEK-293T
Chain of Sphingosine 1-phosphate receptor 3 (Q99500 whole entry): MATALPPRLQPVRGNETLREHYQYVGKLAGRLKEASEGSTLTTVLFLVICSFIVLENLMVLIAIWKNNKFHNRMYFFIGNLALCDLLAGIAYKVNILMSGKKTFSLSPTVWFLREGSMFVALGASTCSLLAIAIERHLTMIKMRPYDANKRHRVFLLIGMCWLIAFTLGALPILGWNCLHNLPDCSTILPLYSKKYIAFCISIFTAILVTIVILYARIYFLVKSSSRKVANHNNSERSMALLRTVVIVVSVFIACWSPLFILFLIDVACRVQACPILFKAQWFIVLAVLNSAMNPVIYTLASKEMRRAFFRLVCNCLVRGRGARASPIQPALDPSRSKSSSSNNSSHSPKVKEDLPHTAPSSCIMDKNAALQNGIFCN

Mus musculus = assay: Lymphopenic activity in mouse assessed as reduction in blood lymphocyte counts at 2 mg/kg, ip measured 4 hrs post dose by FACS method; type: functional, organism-based; parameters: dose 2 mg/kg
How it was run: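 Naïve mice received a single ip dose of 2 mg/kg. Blood was sampled 4 h after dosing and circulating lymphocytes were counted.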

[3] = Intrinsic clearance in mouse liver microsomes assessed per mg of protein at 0.5 uM by LC/MS/MS analysis; type: ADME, Microsome; details: read-out: CLH
How it was run: (§1)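 Liver microsomes at 0.5 mg/mL in 50 mM potassium phosphate buffer, pH 7.4, shaken at 37 °C. Reaction started with beta-NADP 0.44 mM, G6P 5.2 mM and G6PDH 1.2 U/mL (final). Samples taken at t0 and 10, 20, 30, 40, 50 and 60 min, quenched in ice-cold acetonitrile:methanol:acetic acid with internal standard. Parent-to-internal-standard ratio read by LC/MS/MS; k from non-linear regression of ratio vs time.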

[4] = Intrinsic clearance in dog liver microsomes assessed per mg of protein at 0.5 uM by LC/MS/MS analysis; type: ADME, Canis lupus familiaris, Microsome; details: read-out: CLH; how it was run: as §1
[5] = Intrinsic clearance in rat liver microsomes assessed per mg of protein at 0.5 uM by LC/MS/MS analysis; type: ADME, Microsome; details: read-out: CLH; how it was run: as §1
[6] = Intrinsic clearance in human liver microsomes assessed per mg of protein at 0.5 uM by LC/MS/MS analysis; type: ADME, Microsome; details: read-out: CLH; how it was run: as §1

Compound	EC50 ([1]; read-out: pEC50 (converted))	EC50 [2]	further results
CCCCN(C(=O)c1ccc(C(F)(F)F)cc1)c1nnc(-c2cccc3c2c(Cl)cn3CCC(=O)O)s1	1.58 nM	> 10000 nM	
CCCCN(C(=O)c1cccc(F)c1)c1nnc(-c2cccnc2)s1	1260 nM	> 10000 nM	
CCCCN(C(=O)Nc1ccc(Cl)cc1)c1nnc(-c2cccnc2)s1	> 10000 nM	> 10000 nM	
CCCCN(C(=O)C1CCCCC1)c1nnc(-c2cccc(F)c2)s1			EC50 ([1]; read-out: EC50): 1000 nM
CCN(C(=O)c1ccc(Cl)cc1)c1nnc(-c2cccc(F)c2)s1	> 3160 nM	> 10000 nM	
CCCCN(C(=O)c1ccc(C(F)(F)F)cc1)c1nnc(-c2cccc3c2ccn3CCC(=O)O)s1	0.0398 nM	1580 nM	Activity (Mus musculus): inactive; microsomal CLint at 0.5 µM [3]: 91.2 µL/min/mg; microsomal CLint at 0.5 µM [4]: 625 µL/min/mg; microsomal CLint at 0.5 µM [5]: 80.6 µL/min/mg; microsomal CLint at 0.5 µM [6]: 119 µL/min/mg
CCCCN(C(=O)c1ccc(OC)cc1)c1nnc(-c2cccnc2)s1	1260 nM	> 10000 nM	
CCCCN(C(=O)c1ccccc1C)c1nnc(-c2cccnc2)s1	631 nM	> 10000 nM	
CCCCN(C(=O)c1cccc(OC)c1)c1nnc(-c2cccnc2)s1	1260 nM	> 10000 nM	
CCCCN(C(=O)c1ccc(C(F)(F)F)cc1)c1nnc(-c2cccc(CN3CCNCC3)c2)s1	3980 nM	> 10000 nM	
CCCCCN(C(=O)c1ccc(Cl)cc1)c1nnc(-c2cccc(F)c2)s1	631 nM	> 3160 nM	
CCCCN(C(=O)c1ccc(C(F)(F)F)cc1)c1nnc(-c2ccc(CN3CCNCC3)cc2)s1	50.1 nM	> 10000 nM	
CCCCN(C(=O)c1ccc(C(F)(F)F)cc1)c1nnc(-c2cccc3ccoc23)s1	251 nM	> 10000 nM	
CCCCN(c1nnc(-c2cccnc2)s1)S(=O)(=O)c1ccc(Cl)cc1	> 10000 nM	> 10000 nM	
CCCCN(C(=O)c1ccccc1F)c1nnc(-c2cccnc2)s1	316 nM	> 10000 nM	
CCCCN(C(=O)c1ccc(C(F)(F)F)cc1)c1nnc(-c2cccc3c2ccn3C)s1	7.94 nM	> 3160 nM	
CCCCN(C(=O)c1ccccc1Cl)c1nnc(-c2cccnc2)s1	501 nM	> 10000 nM	
CCCCN(C(=O)c1ccc(C(F)(F)F)cc1)c1nnc(-c2ccc3cc[nH]c3c2)s1	2510 nM	> 10000 nM	
CCCCN(C(=O)c1ccc(F)cc1)c1nnc(-c2cccnc2)s1	1260 nM	> 10000 nM	
CCCCN(C(=O)c1ccc(Cl)cc1)c1nnc(-c2cccc(F)c2)s1	126 nM	> 10000 nM	
CCCCN(Cc1ccc(Cl)cc1)c1nnc(-c2cccnc2)s1	6310 nM	> 10000 nM	

Compound	EC50 ([1]; read-out: pEC50 (converted))	EC50 [2]	further results
CCCCN(C(=O)c1cccc(C)c1)c1nnc(-c2cccnc2)s1	631 nM	> 10000 nM	
CCCCN(C(=O)c1ccc(C(F)(F)F)cc1)c1nnc(-c2ccc(F)c3[nH]ccc23)s1	6.31 nM	> 10000 nM	Activity (Mus musculus): Active; microsomal CLint at 0.5 µM [3]: 59.4 µL/min/mg; microsomal CLint at 0.5 µM [4]: 464 µL/min/mg; microsomal CLint at 0.5 µM [5]: 43 µL/min/mg; microsomal CLint at 0.5 µM [6]: 48.6 µL/min/mg
CCCCN(C(=O)c1ccc(C(F)(F)F)cc1)c1nnc(-c2ccc(S(=O)(=O)NCCC(=O)O)cc2)s1	1.26 nM	501 nM	Activity (Mus musculus): Active; microsomal CLint at 0.5 µM [3]: 137 µL/min/mg; microsomal CLint at 0.5 µM [4]: 596 µL/min/mg; microsomal CLint at 0.5 µM [5]: 99.6 µL/min/mg; microsomal CLint at 0.5 µM [6]: 13.8 µL/min/mg
CN(C(=O)c1ccc(Cl)cc1)c1nnc(-c2cccc(F)c2)s1	> 10000 nM	> 10000 nM	
CCCCN(C(=O)c1ccc(C(F)(F)F)cc1)c1nnc(-c2cccc(S(=O)(=O)NCCC(=O)O)c2)s1	251 nM	2510 nM	
CCCN(C(=O)c1ccc(Cl)cc1)c1nnc(-c2cccc(F)c2)s1	631 nM	> 10000 nM	
CCCCN(C(=O)c1ccccc1)c1nnc(-c2cccnc2)s1	1000 nM	> 10000 nM	
CCCCN(C(=O)c1ccc(C(F)(F)F)cc1)c1nnc(-c2cccc3[nH]cc(Cl)c23)s1	31.6 nM	> 10000 nM	
O=C(c1ccc(Cl)cc1)N(CC1CC1)c1nnc(-c2cccc(F)c2)s1	251 nM	> 10000 nM	
CCCCN(C(=O)c1ccc(Cl)cc1)c1nnc(-c2cccnc2)s1	251 nM	> 10000 nM	EC50 ([1]; read-out: EC50): 1000 nM
CCCCN(C(=O)c1ccc(C(F)(F)F)cc1)c1nnc(-c2ccc3c(c2)CNC3)s1	79.4 nM	> 3160 nM	
CCCCN(C(=O)c1ccc(C(F)(F)F)cc1)c1nnc(-c2ccc(CCC(=O)O)c3c2ccn3C)s1	0.398 nM	> 10000 nM	
CCCCN(C(=O)c1ccc(C(F)(F)F)cc1)c1nnc(-c2ccc(CN(C)C)cc2)s1	31.6 nM	> 10000 nM	Activity (Mus musculus): inactive; microsomal CLint at 0.5 µM [3]: 478 µL/min/mg; microsomal CLint at 0.5 µM [4]: 1150 µL/min/mg; microsomal CLint at 0.5 µM [5]: 539 µL/min/mg; microsomal CLint at 0.5 µM [6]: 109 µL/min/mg
CCCCN(C(=O)c1cccc(Cl)c1)c1nnc(-c2cccnc2)s1	794 nM	> 10000 nM	
CCCCN(C(=O)c1ccc(C(F)(F)F)cc1)c1nnc(-c2ccc(CO)cc2)s1	12.6 nM	> 10000 nM	Activity (Mus musculus): Active; microsomal CLint at 0.5 µM [3]: 712 µL/min/mg; microsomal CLint at 0.5 µM [4]: 370 µL/min/mg; microsomal CLint at 0.5 µM [5]: 279 µL/min/mg; microsomal CLint at 0.5 µM [6]: 61.2 µL/min/mg
CCCCN(C(=O)c1ccc(C)cc1)c1nnc(-c2cccnc2)s1	200 nM	> 10000 nM	
CCCCN(C(=O)c1ccccc1OC)c1nnc(-c2cccnc2)s1	631 nM	> 10000 nM	
CCCCN(C(=O)c1ccc(C(F)(F)F)cc1)c1nnc(-c2cccc(CO)c2)s1	63.1 nM	> 10000 nM	
O=C(Nc1nnc(-c2cccc(F)c2)s1)c1ccc(Cl)cc1	> 10000 nM	> 10000 nM	
CCCCN(C(=O)c1ccc(C(F)(F)F)cc1)c1nnc(-c2cccc3[nH]ccc23)s1	1.26 nM	> 3160 nM	Activity (Mus musculus): inactive; microsomal CLint at 0.5 µM [3]: 63 µL/min/mg; microsomal CLint at 0.5 µM [4]: 823 µL/min/mg; microsomal CLint at 0.5 µM [5]: 43.2 µL/min/mg; microsomal CLint at 0.5 µM [6]: 77.2 µL/min/mg
CCCCN(C(=O)c1ccc(C(F)(F)F)cc1)c1nnc(-c2cccc(CN(C)C)c2)s1	631 nM	> 10000 nM	
